Key:
[1] = Inhibition of trypsin
Procedure, shortened: (§1)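 Protease-inhibition assay read on a microplate (ELISA-type) reader. Activity is reported as IC50.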

[2] = Inhibition of thrombin; procedure, shortened: as §1

Structure (SMILES) | IC50 [1] [µM] | IC50 [2] [µM]
CC(C)C[C@@H](NC(=O)[C@H](O)Cc1cc(Cl)c(O)c(Cl)c1)C(=O)N1[C@H](C(=O)NCCCCNC(=N)N)C[C@@H]2CC[C@@H](O)C[C@@H]21 | 8.5 | > 45.5
CC[C@H](C)[C@@H](NC(=O)[C@H](O)Cc1cc(Br)c(O)c(Br)c1)C(=O)N1[C@H](C(=O)NCCCCNC(=N)N)C[C@@H]2CC[C@@H](OS(=O)(=O)O)C[C@@H]21 (relative stereo) | 18.2 | > 45.5
CC[C@H](C)[C@@H](NC(=O)[C@H](O)Cc1cc(Cl)c(O)c(Br)c1)C(=O)N1[C@H](C(=O)NCCCCNC(=N)N)C[C@@H]2CC[C@@H](O)C[C@@H]21 (relative stereo) | 3.2 | 12.8

Further molecules by falling IC50 [1], results first:

IC50 [1] [µM] | IC50 [2] [µM] | Structure (SMILES)
12.2 | > 45.5 | CC[C@H](C)[C@@H](NC(=O)[C@H](O)Cc1cc(Cl)c(O)c(Br)c1)C(=O)N1[C@H](C(=O)NCCCCNC(=N)N)C[C@@H]2CC[C@@H](OS(=O)(=O)O)C[C@@H]21 (relative stereo)
2.3 | 12.9 | CC[C@H](C)[C@@H](NC(=O)[C@H](O)Cc1cc(Br)c(O)c(Br)c1)C(=O)N1[C@H](C(=O)NCCCCNC(=N)N)C[C@@H]2CC[C@@H](O)C[C@@H]21 (relative stereo)
